Type in all cases: functional, cell-based
Assay [1] in a line: Cytotoxicity against human MDA-MB-431 cells by MTT assay. In short, it runs like this: (§1)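 MTT viability/proliferation assay on human cancer lines (breast MDA-MB-431, prostate PC3, alveolar basal epithelial A549, colorectal SW620, hepatocellular HepG2). Compounds tested up to a maximum of 10 μM, with activity judged relative to control and IC50 derived. Cisplatin at 5 μg/mL served as positive control.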
In general terms: Tetrazolium assays rely on reduction of a dye to a coloured formazan, in cell work by metabolically active cells.

Assay [2] deals with PC-3. Nature of the assay: Cytotoxicity against human PC3 cells by MTT assay. The essentials: as §1
The next assay deals with HepG2. Nature of the assay: Cytotoxicity against human HepG2 cells assessed as growth inhibition up to 10 uM by MTT assay. In short, it runs like this:
as §1

The next assay relates to SW-620. As to the kind of experiment: Cytotoxicity against human SW620 cells assessed as growth inhibition up to 10 uM by MTT assay. In short, it runs like this:
as §1

A further assay deals with A549. Nature of the assay: Cytotoxicity against human A549 cells assessed as growth inhibition up to 10 uM by MTT assay. In short, it runs like this: as §1
Assay [3] relates to PC-3. As to the kind of experiment: Cytotoxicity against human PC3 cells assessed as growth inhibition up to 10 uM by MTT assay. In short, it runs like this: as §1
Another assay is filed under the species Homo sapiens. As to the kind of experiment: Cytotoxicity against human MDA-MB-431 cells assessed as growth inhibition up to 10 uM by MTT assay. In short, it runs like this: as §1

The values below come from ChEMBL document CHEMBL3091284, “Hygrocins C-G, cytotoxic naphthoquinone ansamycins from gdmAI-disrupted Streptomyces sp. LZ35” (J Nat Prod, 2013).

Molecules are shown by their SMILES. Active and inactive are the calls of the source. No cut-off for these calls is given here.

As to `CC[C@@H]1/C=C/[C@H](O)[C@H](C)OC(=O)/C(C)=C\[C@H]2C(=O)NC3=CC(=O)c4c(cc(C)c(O)c4C(=O)CC1)[C@@]32O`, the values for the IC50 (in assay [1]; in the assay with PC-3 [2]) were 0.5 µM and 1.9 µM, respectively.

Turning to `CC[C@@H]1/C=C/[C@H](O)[C@H](C)OC(=O)/C(C)=C/[C@@H]2C(=O)NC3=CC(=O)c4c(cc(C)c(O)c4C(=O)CC1)[C@@]32O`, the “growth inhibition (GI)” value with HepG2, in the assay with SW-620, with A549, in the assay on PC-3 [3] and in the assay filed under Homo sapiens was “inactive” throughout.

Take `CCC1/C=C/[C@H](C(C)O)OC(=O)[C@@]2(C)C=CC(=O)NC3=C2C(=O)c2c(cc(C)c(O)c2C(=O)CC1)C3=O` (stereo partly specified): the “growth inhibition (GI)” value in the assay on HepG2, in the assay on SW-620, in the assay on A549, with PC-3 [3] and in the assay listed under Homo sapiens was “inactive” throughout.

Turning to `CC[C@@H]1/C=C/[C@H](C(C)O)OC(=O)/C(C)=C\[C@H]2C(=O)NC3=CC(=O)c4c(cc(C)c(O)c4C(=O)CC1)[C@@]32O` (stereo partly specified), the IC50 is 3.3 µM in assay [1] and 4.5 µM in the assay on PC-3 [2].

On to `CCC1/C=C/[C@H](O)[C@H](C)OC(=O)[C@@]2(C)C=CC(=O)NC3=C2C(=O)c2c(cc(C)c(O)c2C(=O)CC1)C3=O` (stereo partly specified), for which the “growth inhibition (GI)” value with HepG2, in the assay on SW-620, in the assay on A549, in the assay with PC-3 [3] and in the assay listed under Homo sapiens was “inactive” throughout.

On to `CC[C@@H]1/C=C/[C@H](O)[C@H](C)OC(=O)/C(C)=C\[C@@H]2C(=O)NC3=CC(=O)c4c(cc(C)c(O)c4C(=O)CC1)[C@@]32O`, for which the figures for the IC50 (in assay [1]; with PC-3 [2]) were 3 µM and 5 µM, respectively.

A word on the IC50: it is the concentration that gives 50% inhibition. Read a high IC50 as weaker potency in that assay.
